High-throughput results from PubChem.
SIAE inh: blocks human sialic acid acetylesterase | Q9HAT2 | SIAE FP-Rh probe binding, fluorescence polarization | inhibition, % at 9.66 µM | 370,000 compounds, 0.69% hits | AID 1053197;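 active = inhibition above a cutoff: mean of compounds within the control limits plus 3 SD of those, cut at about 17% in these data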;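 also: 0% = plate median of compound wells and 100% = probe without SIAE protein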
PRMT1 inh: PRMT1 (human) inhibition, primary screen | 370,000 compounds, 1.3% hits | AID 652257 | inhibition, % at 2.79 µM | recombinant PRMT1, activity-based probe fluorescence polarization | Q99873;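 active = inhibition above about 21% made by adding two undisclosed values, limit read from the data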
mABHD4 FP: ABHD4 (mouse) inhibition, primary FP screen; purified mABHD4, FP-Rh probe fluorescence polarization; inhibition, % at 8.92 µM; 370,000 compounds, 0.54% hits; AID 720543;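 active = inhibition exceeding the mean over every tested compound plus 3 SD, cut at about 30% in these data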;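 also: 0% = plate median of compound wells and 100% = S159A mutant with DMSO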
Target sequence (Q8VD66 whole entry, looked up): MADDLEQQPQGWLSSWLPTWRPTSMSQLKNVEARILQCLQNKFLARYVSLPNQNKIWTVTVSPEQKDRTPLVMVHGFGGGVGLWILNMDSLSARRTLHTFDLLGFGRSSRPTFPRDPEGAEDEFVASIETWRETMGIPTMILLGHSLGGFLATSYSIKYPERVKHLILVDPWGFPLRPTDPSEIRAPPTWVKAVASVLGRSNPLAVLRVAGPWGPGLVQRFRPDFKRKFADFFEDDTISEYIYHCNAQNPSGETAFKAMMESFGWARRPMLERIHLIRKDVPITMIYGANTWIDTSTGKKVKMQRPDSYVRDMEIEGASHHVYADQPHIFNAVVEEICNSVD
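Assay system: mABHD4 protein; medium: HEPES pH 7.0, NaCl, Pluronic buffer; dosing: 8.92 µM, single dose; schedule: 45 min + 60 min at 25 °C; signal: FP readout, ex 525 nm / em 598 nm; read-out: normalized percent inhibition of probe labeling; repeats: single replicate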
TCR CD3 inh: blocks the human TCR-CD3 interaction; 360,000 compounds, 0.37% hits; TAMRA-labeled TCR probe fluorescence, biochemical; inhibition, % at 9.4 µM; in the data active = inhibition above about 19%;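 also: recombinant mutant TCR 2C K166C tagged with TAMRA read by polarization; 0% = receptor in buffer alone and 100% = receptor with positive control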
ATG4B inh: inhibitors of human ATG4B cysteine protease. Q9Y4P1. ATG4B cleavage of LC3-PLA2, NBD-HPC fluorescence, 1 h. inhibition, % at 8.33 µM. 340,000 compounds, 0.51% hits. AID 504462; in the data active = inhibition above about 40%
HTRA1 inh: blocks human HTRA1 serine peptidase; Q92743; recombinant HTRA1, FP-rhodamine activity-based probe, fluorescence polarization; inhibition, % at 5.96 µM; 340,000 compounds, 0.5% hits; AID 504803; in the data active = inhibition above about 36%;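 also: 0% = enzyme with DMSO and 100% = wells lacking enzyme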
PRMT1 confirm: confirmation of human PRMT1 inhibitors; shares compounds with PRMT1 inh; 3,300 compounds, 42% hits; recombinant His-PRMT1, activity-based probe fluorescence polarization; inhibition, % at 2.79 µM; AID 687036;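 active = mean inhibition across replicates above the hit cutoff derived for the earlier primary screen, cut at about 22% in these data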
An asterisk follows results filed as active; nt = no result shown. Sampled rows, rich in hits. Any-hit rate of the full collection: about 2.9%.

SMILES	SIAE inh	PRMT1 inh	mABHD4 FP	TCR CD3 inh	ATG4B inh	HTRA1 inh	PRMT1 confirm
Cn1cc(/C=C2\SC(=O)NC2=S)c2ccccc21	4	28*	9	-4	-8	16	5
CCOC(=O)N1C(=O)C[C@](Sc2ccc(OC)cc2)(C(=O)N(C)C)[C@H]1c1ccc(OC)cc1	2	46*	0	nt	nt	nt	37*
CC(C)Sc1nc(SCC(=O)NCc2ccco2)c2c3c(sc2n1)COC(C)(C)C3	-14	31*	-22	1	-15	-24	10
O=S1(=O)c2ccccc2-c2c(nnn2Cc2ccccc2)CN1C1CC1	-7	1	-8	nt	nt	nt	nt
COc1ccccc1C(=O)N/C(=C/c1ccco1)C(=O)Nc1cccc(C(=O)O)c1	4	28*	17	6	6	-10	8
N#Cc1cc2c([nH]c1=S)CCCCCC2	0	26*	-6	1	-6	-2	12
CSS(=O)(=O)c1cccc2cccnc12	8	92*	4	3	-4	nt	96*
COC(=O)c1ccc(S(=O)(=O)N2CCC(NC(=O)CCC3CCCC3)CC2)cc1	-5	-5	4	nt	nt	nt	nt
S=c1[nH]nc(-c2ccncc2)n1/N=C/C(Cl)=C\c1ccccc1	5	34*	-11	2	-1	0	19
Cc1cc(C)nc(SC2CC(=O)N(c3ccc(Br)cc3)C2=O)n1 (configuration not stated)	5	4	-2	-6	3	0	nt
FC(F)(F)c1ccccc1Cc1c(-c2ccco2)nc2ccc(Cl)cn12	-9	35*	6	0	nt	nt	16
FC(F)(F)c1cc(Cl)c2nc(-c3ccco3)c(Cc3ccccc3C(F)(F)F)n2c1	4	47*	-2	6	nt	nt	15
CCCCn1cnc2cc(NCc3cccc(OC)c3O)ccc21	1	-1	14	2	-7	12	nt
O=C(O)C(Cc1ccccc1)N1C(=O)C=CC1=O (configuration not stated)	-8	52*	6	-2	nt	2	64*
Cc1ccc(-c2n[nH]c(=S)n2/N=C/C=C\c2ccccc2[N+](=O)[O-])cc1	3	30*	4	4	3	-13	15
S=c1[nH]cc(-c2ccccc2)n1-c1ccccc1	-3	34*	2	-4	-10	1	12
CC(=O)Nc1c(O)nc(SCC(=O)Nc2cccc(C)c2)[nH]c1=O	3	54*	9	4	-31	-2	3
CSc1nnc(N2C(=O)C(O)=C(C(=O)c3ccco3)C2c2ccc(F)cc2)s1 (configuration not stated)	-3	43*	-6	-22	2	-1	11
O=C(Nc1nc(-c2ccco2)c(-c2ccco2)s1)c1ccc(F)cc1F	16	34*	8	1	26	8	11
Cc1ccc(S(=O)(=O)CCC(=O)c2ccc(O)cc2O)cc1	-5	35*	-4	-7	-1	8	4
CCCNC(=O)Nc1ccc2c(c1)C(=O)N(C)[C@H]1CC[C@@H](CC(=O)OC)O[C@H]1CO2	10	2	2	nt	nt	nt	nt
O=C(CN(CCc1ccccc1)S(=O)(=O)c1ccc(Cl)s1)N1CCOCC1	3	0	-3	nt	nt	nt	nt
CC(C)CN1C(=O)[C@@]2(CC(=O)N(C)C2c2ccccc2)c2cc(-n3cc(CN(C)C)nn3)ccc21 (some centres not stated)	6	1	-4	nt	nt	nt	nt
CC(C(=O)N(C)C1CCS(=O)(=O)C1)N1C(=O)/C(=C/c2ccc(F)cc2)SC1=S (configuration not stated)	0	1	-17	1	2	-4	nt
CC(C)c1ccc(CCNC(=O)CSC(=S)N2CCCC2)cc1	-4	32*	-17	0	8	-7	15
SMILES	SIAE inh	PRMT1 inh	mABHD4 FP	TCR CD3 inh	ATG4B inh	HTRA1 inh	PRMT1 confirm
CN(C)CC(=O)N[C@H]1C[C@@H]2O[C@H](CO)CC[C@@H]2O[C@@H]1CCc1ccc(-c2ccc(F)cc2)cc1	3	6	-5	nt	nt	nt	nt
Cc1ccc(/C=C/C(=O)N2CCN(c3ncccn3)CC2)o1	-1	50*	-3	6	-9	0	36*
CSc1ccc(C=Nn2c(-c3cc(C)[nH]n3)n[nH]c2=S)cc1	5	7	3	nt	nt	nt	nt
Cc1cc(N/N=C/c2ccc(O)cc2)nc(NS(=O)(=O)c2ccccc2)n1	-2	-2	3	5	-3	-1	nt
CN1C(=O)CC(Sc2ccccc2C(=O)O)C1=O (configuration not stated)	-4	7	-6	-1	9	4	nt
C/C(=N\N1C(=O)CSC1=S)c1ccc(Br)cc1	1	31*	-5	5	-8	-4	32*
Cc1cc(=O)[nH]c(N/N=C/c2c[nH]c3ccccc23)n1	-2	0	-1	-10	-7	3	nt
COc1ccc(C2OCCNC3C2C(=O)N(Cc2ccc(OC)cc2OC)C3Cc2ccccc2)cc1 (configuration not stated)	4	5	4	nt	nt	nt	nt
COc1ccc(NS(=O)(=O)c2ccc(N3CCCC3)c(NC(=S)Nc3cccc(C)c3C)c2)cc1	3	13	9	3	6	-2	nt
C=CS(=O)(=O)c1sc(Cl)c(N2CCOCC2)c1[N+](=O)[O-]	7	68*	10	0	2	2	82*
CN1[C@H](Cc2ccccc2)COc2cccc(F)c2S1(=O)=O	3	1	-1	nt	nt	nt	nt
COCCCNC(=O)C[C@H]1C[C@@]2(C(=O)OC)C(=C[C@H](C3CCCC3)O[C@@H]2C)N(CCC2=CCCCC2)C1=O	7	3	5	nt	nt	nt	nt
COc1ccc(N2C(=O)CC(Sc3nnc(-c4ccccc4)o3)C2=O)cc1 (configuration not stated)	-14	63*	0	-6	-8	-1	39*
O=C1c2cc(CO)cc(O)c2C(=O)c2c(O[C@@H]3OC(CO)[C@@H](O)[C@@H](O)[C@@H]3O)cccc21 (some centres not stated)	8	4	10	-2	-31	-2	nt
CCc1cc2c(nc1CC)CCCN2S(=O)(=O)c1ccc(C#N)cc1	7	59*	2	-1	nt	nt	52*
N#Cc1ccc(/C=C2\CC3(OC(=O)c4ccc(F)cc4)CCCN2C3)cc1 (configuration not stated)	0	-5	1	nt	nt	nt	nt
COCCn1c2nc(=O)n(-c3ccccc3)c(=O)c-2nc2ccccc21	3	115*	5	7	nt	4	113*
COCc1cc(N2CCN(C(=O)OC(C)(C)C)C[C@H]2C)ccc1N1CC[C@@H](O)C1	4	66*	26	-9	nt	nt	9
Cc1cc(C)c2ccc(=S)[nH]c2n1	6	38*	-6	3	2	-2	16
O=C(NC1CCCCN(Cc2ccc(OC(F)(F)F)cc2)C1=O)c1cccc(F)c1 (configuration not stated)	0	-2	-4	nt	nt	nt	nt
